Measurements taken from ChEMBL document CHEMBL1152859, “The novel phosphoramidate derivatives of NSAID 3-hydroxypropylamides: synthesis, cytostatic and antiviral activity evaluations” (Eur J Med Chem, 2009).
pIC50: −log10 of the molar value. Calls of active or inactive are those of the source. The calls are words filed in the database; no cut-off is given here.

Columns and labels:
[1] = system: Respiratory syncytial virus; test: Antiviral activity against Respiratory syncytial virus infected in human HeLa cells assessed as inhibition of virus-induced cytopathicity; assay type: functional, organism-based
Outline: (§1)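 Cells were infected with 100 CCID50 of virus for 2 h, then residual virus was removed. Medium with graded compound concentrations was added and cultures were kept 3 days at 37 °C. Cytopathogenicity was scored microscopically. EC50 is the concentration reducing virus-induced cytopathogenicity by 50%.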

[2] = system: Human immunodeficiency virus 2; test: Antiviral activity against HIV2 ROD infected in human CEM cells assessed as inhibition of virus-induced cytopathicity; assay type: functional, organism-based; details: CCRF-CEM
Vaccinia virus = test: Antiviral activity against Vaccinia virus infected in HEL cells assessed as inhibition of virus-induced cytopathicity; assay type: functional, organism-based; details: Orthopoxvirus vaccinia
Outline: (§2)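 Cell cultures were exposed for 2 h to 100 CCID50 of virus, and residual virus was then removed. Infected cells were further incubated with medium containing varying compound concentrations for 3 days at 37 °C. Virus-induced cytopathogenicity was scored microscopically. EC50 is the concentration giving a 50% reduction of cytopathogenicity.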

Human alphaherpesvirus 1 = test: Antiviral activity against Herpes simplex virus 1 infected in HEL cells assessed as inhibition of virus-induced cytopathicity; assay type: functional, organism-based
HeLa = test: Cytostatic activity against human HeLa cells after 72 hrs by MTT assay; assay type: functional, cell-based
Outline: (§3)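 Monolayer cells were grown in DMEM with 10% FBS, 2 mM L-glutamine, penicillin and streptomycin at 37 °C under 5% CO2. They were seeded on day 0 at 1 × 10⁴ to 3 × 10⁴ cells/ml and exposed to five 10-fold dilutions (10⁻⁸ to 10⁻⁴ M) for 72 h, with a solvent control. Read-out was MTT. Quadruplicates in three experiments (WI 38: one experiment). IC50 by linear regression of percentage-of-growth.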

MIA PaCa-2 = test: Cytostatic activity against human MIAPaCa2 cells after 72 hrs by MTT assay; assay type: functional, cell-based; details: MIA PaCa-2, 72 h; outline: as §3
Sindbis virus = test: Antiviral activity against Sindbis virus infected in african green monkey Vero cells assessed as inhibition of virus-induced cytopathicity; assay type: functional, organism-based; outline: as §1
Human respirovirus 3 = test: Antiviral activity against Parainfluenza-3 virus infected in african green monkey Vero cells assessed as inhibition of virus-induced cytopathicity; assay type: functional, organism-based; outline: as §1
Coxsackievirus B4 [3] = test: Antiviral activity against Coxsackievirus B4 infected in african green monkey Vero cells assessed as inhibition of virus-induced cytopathicity; assay type: functional, organism-based; outline: as §1
L1210 = test: Cytostatic activity against mouse L1210 cells after 48 hrs by MTT assay; assay type: functional, cell-based; details: L1210, 48 h
Human alphaherpesvirus 3 = test: Antiviral activity against Varicella-Zoster virus infected in HEL cells assessed as inhibition of virus-induced cytopathicity; assay type: functional, organism-based
[4] = Cytostatic activity against human Molt4/C8 cells after 72 hrs by MTT assay; assay type: functional, cell-based; details: MOLT-4, 72 h
Cytomegalovirus = test: Antiviral activity against Cytomegalovirus infected in HEL cells assessed as inhibition of virus-induced cytopathicity; assay type: functional, organism-based
Outline: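 Confluent HEL fibroblasts were infected with CMV strains Davis and AD-169 at 100 PFU per well for 2 h, then virus was removed. Graded concentrations were added in duplicate and cultures kept 7 days at 37 °C. Cytopathogenicity was scored microscopically after ethanol fixation and Giemsa staining. EC50 is the 50% reduction.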

[5] = system: Vesicular stomatitis virus; test: Antiviral activity against Vesicular stomatitis virus infected in HEL cells assessed as inhibition of virus-induced cytopathicity; assay type: functional, organism-based; outline: as §2
NCI-H460 = test: Cytostatic activity against human H460 cells after 72 hrs by MTT assay; assay type: functional, cell-based; details: NCI-H460, 72 h; outline: as §3
[6] = system: Mammalian orthoreovirus 1; test: Antiviral activity against Reovirus 1 infected in african green monkey Vero cells assessed as inhibition of virus-induced cytopathicity; assay type: functional, organism-based; outline: as §1
CCRF-CEM = test: Cytostatic activity against human CEM cells after 72 hrs by MTT assay; assay type: functional, cell-based
Punta Toro virus = test: Antiviral activity against Punta Toro virus infected in african green monkey Vero cells assessed as inhibition of virus-induced cytopathicity; assay type: functional, organism-based; outline: as §1
MCF7 = test: Cytostatic activity against human MCF7 cells after 72 hrs by MTT assay; assay type: functional, cell-based; details: MCF7, 72 h; outline: as §3
Coxsackievirus B4 [7] = test: Antiviral activity against Coxsackievirus B4 infected in human HeLa cells assessed as inhibition of virus-induced cytopathicity; assay type: functional, organism-based; outline: as §1
SW-620 = test: Cytostatic activity against human SW620 cells after 72 hrs by MTT assay; assay type: functional, cell-based; details: SW-620, 72 h; outline: as §3
[8] = Cytostatic activity against human WI38 cells after 72 hrs by MTT assay; assay type: ADME, cell-based; details: WI-38, 72 h; outline: as §3
[9] = system: Human immunodeficiency virus 1; test: Antiviral activity against HIV1 3B infected in human CEM cells assessed as inhibition of virus-induced cytopathicity; assay type: functional, organism-based; details: CCRF-CEM
[10] = system: Vesicular stomatitis virus; test: Antiviral activity against Vesicular stomatitis virus infected in human HeLa cells assessed as inhibition of virus-induced cytopathicity; assay type: functional, organism-based; outline: as §2
Human alphaherpesvirus 2 = test: Antiviral activity against Herpes simplex virus 2 infected in HEL cells assessed as inhibition of virus-induced cytopathicity; assay type: functional, organism-based

Compound	Activity [1]	Activity [2]	Activity (Vaccinia virus)	Activity (Human alphaherpesvirus 1)	pIC50 (HeLa)	pIC50 (MIA PaCa-2)	Activity (Sindbis virus)	Activity (Human respirovirus 3)	Activity (Coxsackievirus B4 [3])	pIC50 (L1210)	Activity (Human alphaherpesvirus 3)	pIC50 [4]	Activity (Cytomegalovirus)	Activity [5]	pIC50 (NCI-H460)	Activity [6]	pIC50 (CCRF-CEM)	Activity (Punta Toro virus)	pIC50 (MCF7)	Activity (Coxsackievirus B4 [7])	also measured
COC(=O)[C@H](C)NP(=O)(OCCCNC(=O)C(C)c1cccc(C(=O)c2ccccc2)c1)Oc1ccc(Cl)cc1 (stereo not given in full)	inactive	inactive	inactive	inactive	4.72	4.85	inactive	inactive	inactive	4.36	inactive	4.40	inactive	inactive	4.74	inactive	4.40	inactive	4.85	inactive	pIC50 (SW-620): 4.77; pIC50 [8]: 4.52; Activity [9]: inactive; Activity [10]: inactive; Activity (Human alphaherpesvirus 2): inactive
CC(C(=O)NCCCO)c1cccc(Oc2ccccc2)c1 (stereo not given)	inactive	inactive	inactive	inactive	< 4.00	< 4.00	inactive	inactive	inactive	3.64	inactive	4.00	inactive	inactive	< 4.00	inactive	4.15	inactive	< 4.00	inactive	pIC50 (SW-620): < 4.00; Activity [9]: inactive; Activity [10]: inactive; Activity (Human alphaherpesvirus 2): inactive
O=C(Cc1ccccc1Nc1c(Cl)cccc1Cl)NCCCO	inactive	inactive	inactive	inactive	4.34	4.27	inactive	inactive	inactive	3.70	inactive	3.67	inactive	inactive	4.17	inactive	3.67	inactive	4.41	inactive	pIC50 (SW-620): 4.44; Activity [9]: inactive; Activity [10]: inactive; Activity (Human alphaherpesvirus 2): inactive
CC(C)Cc1ccc(C(C)C(=O)NCCCO)cc1 (stereo not given)	inactive	inactive	inactive	inactive	< 4.00	≤ 4.00	inactive	inactive	inactive	3.67	inactive	4.03	inactive	inactive	< 4.00	inactive	4.26	inactive	< 4.00	inactive	pIC50 (SW-620): < 4.00; Activity [9]: inactive; Activity [10]: inactive; Activity (Human alphaherpesvirus 2): inactive
COC(=O)[C@H](C)NP(=O)(OCCCNC(=O)Cc1ccccc1Nc1c(Cl)cccc1Cl)Oc1ccc(Cl)cc1 (stereo not given in full)	inactive	inactive	inactive	inactive	4.80	4.80	inactive	inactive	inactive	4.89	inactive	5.01	inactive	inactive	4.77	inactive	4.66	inactive	5.05	inactive	pIC50 (SW-620): 4.80; pIC50 [8]: 4.74; Activity [9]: inactive; Activity [10]: inactive; Activity (Human alphaherpesvirus 2): inactive
CC(C(=O)NCCCO)c1cccc(C(=O)c2ccccc2)c1 (stereo not given)	inactive	inactive	inactive	inactive	< 4.00	< 4.00	inactive	inactive	inactive	3.56	inactive	4.01	inactive	inactive	< 4.00	inactive	4.15	inactive	< 4.00	inactive	pIC50 (SW-620): < 4.00; Activity [9]: inactive; Activity [10]: inactive; Activity (Human alphaherpesvirus 2): inactive
COC(=O)[C@H](C)NP(=O)(OCCCNC(=O)Cc1c(C)n(C(=O)c2ccc(Cl)cc2)c2ccc(OC)cc12)Oc1ccc(Cl)cc1 (stereo not given in full)	inactive	inactive	inactive	inactive	4.77	5.10	inactive	inactive	inactive	4.62	inactive	4.55	inactive	inactive	4.74	inactive	4.96	inactive	4.80	inactive	pIC50 (SW-620): 4.82; pIC50 [8]: 4.80; Activity [9]: inactive; Activity [10]: inactive; Activity (Human alphaherpesvirus 2): inactive
COC(=O)[C@H](C)NP(=O)(OCCCNC(=O)C(C)c1cccc(Oc2ccccc2)c1)Oc1ccc(Cl)cc1 (stereo not given in full)	inactive	inactive	inactive	inactive	5.22	5.30	inactive	inactive	inactive	4.62	inactive	4.41	inactive	inactive	4.89	inactive	4.42	inactive	4.92	inactive	pIC50 (SW-620): 5.15; pIC50 [8]: 4.70; Activity [9]: inactive; Activity [10]: inactive; Activity (Human alphaherpesvirus 2): inactive
COc1ccc2c(c1)c(CC(=O)NCCCO)c(C)n2C(=O)c1ccc(Cl)cc1	inactive	inactive	inactive	inactive	4.59	4.36	inactive	inactive	inactive	3.75	inactive	3.95	inactive	inactive	< 4.00	inactive	4.11	inactive	4.66	inactive	pIC50 (SW-620): 4.33; Activity [9]: inactive; Activity [10]: inactive; Activity (Human alphaherpesvirus 2): inactive
